Measurements gathered from unrelated publications.
Lines come from different studies, so protocols differ.
PI4KB: Phosphatidylinositol 4-kinase beta (PI4KB, Homo sapiens, UniProt Q9UBF8)
SPHK2: Sphingosine kinase 2 (SPHK2, Homo sapiens, UniProt Q9NRA0)
cah: cah (Neisseria gonorrhoeae, UniProt Q50940)
CA4: Carbonic anhydrase 4 (CA4, Homo sapiens, UniProt P22748)
HDAC4: Histone deacetylase 4 (HDAC4, Homo sapiens, UniProt P56524)

The Kd of `Cc1nc(NC(=O)N2CCC[C@H]2C(N)=O)sc1-c1ccnc(C(C)(C)C(F)(F)F)c1` is reported as 82 nM (PI4KB; binding, competition with immobilised ligand).
The Ki of `CCCC[C@H](NC(=O)[C@H](C)c1c(C)[nH]c2ccc(O)cc12)c1ncc(-c2cc3ccccc3nc2OC)[nH]1` is reported as 3940 nM (Alpha-1B adrenergic receptor (Adra1b, Rattus norvegicus, UniProt P15823); cell-free assay).
`COc1cc(C2Oc3cc([C@H]4Oc5cc(O)cc(O)c5C(=O)[C@@H]4O)ccc3OC2CO)ccc1O` (some centres unmarked) has a Ki of 58400 nM (Cytochrome P450 2B1 (Cyp2b1, Rattus norvegicus, UniProt P00176); enzyme activity, inhibitor; rat, liver microsomes; 1 h).
The AC50 of `O=C(Nc1ccc(CN2CCOCC2)c(C(F)(F)F)c1)c1ccc(C#Cc2cccc3cnccc23)cn1` is reported as 5500 nM (Oxidized purine nucleoside triphosphate hydrolase (NUDT1, Homo sapiens, UniProt P36639); enzyme activity, activator).
`CCCc1ccc(CCc2ccc(-c3noc([C@@H]4CCCN4C(=N)N)n3)cc2C(F)(F)F)cc1` gave a Ki of 132 nM (SPHK2; enzyme activity, inhibitor).
With `CN(C)C1CCN(C(=O)c2ccc(NC(=O)Nc3ccc(-c4nc(N5CCOCC5)nc(N5CCOCC5)n4)cc3)cc2)CC1` the Kd was greater than 30000 nM (PI4KB; binding, competition with immobilised ligand).
With `CC1CCC(C(=O)Nc2nnc(S(N)(=O)=O)s2)CC1` (centres unmarked) the Ki was 8.7 nM (cah; enzyme activity, inhibitor).
With `Cc1cnc(-c2ccc(-c3ccc(NC(=O)Nc4c(F)cc(F)cc4F)cc3F)c3c2C(=O)NC3)[nH]1` the Kd was 2.2 nM (Tyrosine-protein kinase Blk (BLK, Homo sapiens, UniProt P51451); binding, competition with immobilised ligand).
With `CC[C@H](NC(=O)[C@H](CS(=O)(=O)CC1CC1)N[C@@H](c1ccc(F)cc1)C(F)(F)F)C(=O)C(=O)NC1CC1` the Ki was 0.77 nM (Cathepsin S (Rattus norvegicus, UniProt Q02765); enzyme activity, inhibitor).
`NS(=O)(=O)c1ccc(C(=O)CSCc2ccccc2)cc1` has a Kd of 16 nM (CA4; thermal stability, DSF; pH 7).
With `NS(=O)(=O)c1nnc(NC(=O)CC2CCCC2)s1` the Ki was 34.6 nM (cah; enzyme activity, inhibitor).
`N[C@@H](CCC(=O)O)C(=O)O` gave an EC50 of 840000 nM (Metabotropic glutamate receptor 7 (Grm7, Rattus norvegicus, UniProt P35400); calcium signal, agonist).
`FC(F)(F)c1ccc([C+](c2c[nH]c3ccccc23)c2c[nH]c3ccccc23)cc1` has a Kd of 170 nM (Nuclear receptor subfamily 4immunitygroup A member 1 (NR4A1, Homo sapiens, UniProt P22736); binding, SPR).
`NC(=O)c1ccc[n+]([C@@H]2O[C@H](COP(=O)([O-])OP(=O)(O)OC[C@H]3O[C@@H](n4cnc5c(N)ncnc54)[C@H](O)[C@@H]3O)[C@@H](O)[C@H]2O)c1` gave a Kd of no more than 2300 nM (Inosine-5'-monophosphate dehydrogenase (Cryptosporidium parvum, UniProt Q8T6T2); binding).
The Kd of `C=CC(=O)N1CCC(C(=O)NCC(=O)N2CCN(c3nc(-c4cnc(N)nc4C(F)F)nc(N4CCOCC4)n3)CC2)CC1` is reported as greater than 30000 nM (PI4KB; binding, competition with immobilised ligand).
`Cc1ncsc1-c1ccc(CNC(=O)[C@@H]2C[C@@H](O)CN2C(=O)[C@@H](NC(=O)COCCOCCOCC(F)(F)c2cnc(-c3ccc(C(C(=O)NO)c4ccccc4F)cc3)nc2)C(C)(C)C)cc1` (mixture of isomers) has a DC50 of 28 nM (HDAC4; protein level, degrader).
With `CCOC(=O)[C@](CC)(CCCS(=O)(=O)CCOCCOCCNC(=O)OC(C)(C)C)NC(=O)c1ccc(C2CC2)c(Cc2ccc(F)cc2)n1` the Ki was 100 nM (Cannabinoid receptor 2 (Cnr2, Mus musculus, UniProt P47936); ligand displacement, radioligand; cell membranes).
The Kd of `Cc1ccc(C(=O)Nc2ccc(Oc3cc4cnn(C)c4cc3-c3cn[nH]c3)c(F)c2)c(=O)n1-c1ccc(F)cc1` is reported as 620 nM (Platelet-derived growth factor receptor alpha (PDGFRA, Homo sapiens, UniProt P16234); binding, competition with immobilised ligand).
`NS(=O)(=O)c1nnc(NC(=O)C2CCCC2)s1` gave a Ki of 14.1 nM (cah; enzyme activity, inhibitor).
`CCCN(CCCCOCCOCCOCCOCCOCC(=O)N[C@H](C(=O)N1C[C@H](O)C[C@H]1C(=O)NCc1ccc(-c2scnc2C)cc1)C(C)(C)C)C[C@@H](C)NC(=O)c1ccc(-c2noc(C(F)(F)F)n2)cc1` gave a DC50 of 4 nM (HDAC4; protein level, degrader).
`N=C(N)N1CCC[C@H]1c1nc(-c2ccc(CCc3ccc(C(F)(F)F)cc3)c(C(F)(F)F)c2)no1` has a Ki of 165 nM (SPHK2; enzyme activity, inhibitor).
With `Nc1nc(-c2ccc(Cl)c(S(N)(=O)=O)c2)cs1` the Kd was 200 nM (CA4; thermal stability, DSF; pH 7).
`Nc1nnc(S(N)(=O)=O)s1` gave a Ki of 73.2 nM (cah; enzyme activity, inhibitor).
